The text below walks through data of ChEMBL document CHEMBL4834402, “Discovery of TAK-981, a First-in-Class Inhibitor of SUMO-Activating Enzyme for the Treatment of Cancer” (J Med Chem, 2021).

Broadly, the IC50 is the concentration that gives 50% inhibition.

Experiment [1] deals with T1, SUMO-activating enzyme (Homo sapiens, UniProt Q9UBT2). Kind of experiment: Inhibition of recombinant SAE (unknown origin) assessed as reduction in transfer of SUMO1 to UBC9 using SUMO1 as a substrate in presence of ATP at Km concentration by HTRF assay. The format is protein-complex assay. The essentials: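 HTRF transthiolation assay measuring transfer of SUMO1 to UBC9, the E2 for SAE.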
A general note: In TR-FRET formats the signal depends on donor and acceptor labels being close together.

Experiment [2] can be described thus: Inhibition of recombinant UAE (unknown origin) in presence of ATP at Km concentration by HTRF assay. The arrangement: species or system Homo sapiens.
In a further experiment the target is T2, NEDD8 activating enzyme (Homo sapiens, UniProt Q8TBC4).
T2 sequence (Q8TBC4 whole entry): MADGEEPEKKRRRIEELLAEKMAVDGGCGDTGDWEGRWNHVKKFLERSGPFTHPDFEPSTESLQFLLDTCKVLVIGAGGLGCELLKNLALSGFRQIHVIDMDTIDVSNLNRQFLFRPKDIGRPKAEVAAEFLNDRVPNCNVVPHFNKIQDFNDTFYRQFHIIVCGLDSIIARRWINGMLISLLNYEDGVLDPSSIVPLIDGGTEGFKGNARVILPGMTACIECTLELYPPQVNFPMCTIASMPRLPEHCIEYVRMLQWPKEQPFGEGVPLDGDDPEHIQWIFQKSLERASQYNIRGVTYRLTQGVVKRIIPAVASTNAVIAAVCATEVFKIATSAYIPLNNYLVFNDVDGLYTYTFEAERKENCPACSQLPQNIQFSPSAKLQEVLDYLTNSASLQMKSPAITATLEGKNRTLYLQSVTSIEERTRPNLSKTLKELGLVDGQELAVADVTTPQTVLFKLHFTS
T2 sequence (Q13564 whole entry): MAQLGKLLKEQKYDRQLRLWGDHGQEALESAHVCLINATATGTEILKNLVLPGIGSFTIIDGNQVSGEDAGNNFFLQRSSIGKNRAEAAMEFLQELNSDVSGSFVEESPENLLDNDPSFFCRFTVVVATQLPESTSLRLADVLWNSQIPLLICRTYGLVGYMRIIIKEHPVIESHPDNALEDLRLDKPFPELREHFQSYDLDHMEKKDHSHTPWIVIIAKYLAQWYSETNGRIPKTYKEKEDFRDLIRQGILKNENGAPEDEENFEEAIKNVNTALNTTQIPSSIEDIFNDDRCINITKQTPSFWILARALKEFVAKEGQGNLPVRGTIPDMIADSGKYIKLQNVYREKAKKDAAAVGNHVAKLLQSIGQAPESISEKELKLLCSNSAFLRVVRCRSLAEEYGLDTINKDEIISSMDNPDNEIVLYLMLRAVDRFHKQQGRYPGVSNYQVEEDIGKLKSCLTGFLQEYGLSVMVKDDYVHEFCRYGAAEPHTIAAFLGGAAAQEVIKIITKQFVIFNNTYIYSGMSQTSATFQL
Description: Inhibition of recombinant NAE (unknown origin) in presence of ATP at Km concentration by HTRF assay. The format is protein-complex assay.

For experiment [3], the target named is T1, SUMO-activating enzyme. Description: Inhibition of SAE in human HCT116 cells assessed as reduction in redistribution of SUMO2/3 proteins from nucleus to cytosol incubated for 4 hrs by immunofluorescence assay. The format is cell-based, HCT-116. An outline of the steps:
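HCT-116 cells exposed to compound across a concentration range for 4 h, then stained with anti-SUMO2/3 monoclonal antibody. Automated imaging scored the nuclear (inner) to cytoplasmic (outer) SUMO2/3 ratio. IC50 taken from the dose response.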

T1 sequence (Q9UBE0 whole entry): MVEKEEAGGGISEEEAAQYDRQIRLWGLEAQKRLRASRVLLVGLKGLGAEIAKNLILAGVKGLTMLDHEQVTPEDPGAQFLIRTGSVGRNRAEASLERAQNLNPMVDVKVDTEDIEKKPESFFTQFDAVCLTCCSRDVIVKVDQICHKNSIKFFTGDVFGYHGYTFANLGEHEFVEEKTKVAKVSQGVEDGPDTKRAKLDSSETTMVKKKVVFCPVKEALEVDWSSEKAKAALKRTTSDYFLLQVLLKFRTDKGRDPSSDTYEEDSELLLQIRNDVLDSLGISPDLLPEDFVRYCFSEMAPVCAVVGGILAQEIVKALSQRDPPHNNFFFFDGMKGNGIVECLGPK
T1 sequence (Q9UBT2 whole entry): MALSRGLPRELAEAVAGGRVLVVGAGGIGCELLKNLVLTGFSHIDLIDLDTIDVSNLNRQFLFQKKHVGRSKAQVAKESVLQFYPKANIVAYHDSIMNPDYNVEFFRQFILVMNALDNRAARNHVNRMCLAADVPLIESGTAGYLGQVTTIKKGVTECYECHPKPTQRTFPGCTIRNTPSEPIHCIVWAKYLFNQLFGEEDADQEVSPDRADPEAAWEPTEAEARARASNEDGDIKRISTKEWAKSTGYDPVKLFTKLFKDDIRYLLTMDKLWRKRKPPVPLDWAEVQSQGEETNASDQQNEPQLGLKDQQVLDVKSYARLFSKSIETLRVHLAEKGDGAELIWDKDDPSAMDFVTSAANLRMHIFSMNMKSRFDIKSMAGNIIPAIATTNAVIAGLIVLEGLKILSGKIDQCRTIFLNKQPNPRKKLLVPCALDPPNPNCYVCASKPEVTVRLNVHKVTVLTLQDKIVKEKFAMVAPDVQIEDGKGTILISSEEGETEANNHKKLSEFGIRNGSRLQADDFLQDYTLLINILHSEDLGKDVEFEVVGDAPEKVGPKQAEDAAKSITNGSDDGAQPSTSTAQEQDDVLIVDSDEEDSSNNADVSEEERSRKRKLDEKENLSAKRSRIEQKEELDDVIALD

Turning to `NS(=O)(=O)OC[C@H]1C[C@@H](Nc2ncncc2C(=O)c2ccn(Cc3ccc(Cl)cc3)n2)C[C@@H]1O`, the IC50 is 5.1 nM on SUMO-activating enzyme [1], above 1000 nM in experiment [2], above 1000 nM on NEDD8 activating enzyme and 1880 nM at SUMO-activating enzyme [3].

As for `C#Cc1cccc(Cn2ccc(C(=O)c3cncnc3N[C@@H]3C[C@H](COS(N)(=O)=O)[C@@H](O)C3)n2)c1`, the IC50 at SUMO-activating enzyme [1] is 1.1 nM; in experiment [2], above 1000 nM; on NEDD8 activating enzyme it was 304 nM; on SUMO-activating enzyme [3], 22 nM.

As for `NS(=O)(=O)OC[C@H]1C[C@@H](Nc2ncncc2C(=O)c2ccn(Cc3ccccc3)n2)[C@H](F)[C@@H]1O`, the IC50 on SUMO-activating enzyme [1] is 3.8 nM; in experiment [2] it was above 1000 nM; on NEDD8 activating enzyme, 334 nM; on SUMO-activating enzyme [3], 517 nM.

As to `NS(=O)(=O)OC[C@H]1C[C@@H](Nc2ncncc2C(=O)c2cc(C3OCc4ccc(Cl)cc43)c(Cl)s2)C[C@@H]1O` (some centres not stated), the IC50 was 3 nM on SUMO-activating enzyme [1], above 1000 nM in experiment [2], above 1000 nM on NEDD8 activating enzyme and 163 nM at SUMO-activating enzyme [3].

With `NS(=O)(=O)OC[C@H]1C[C@@H](Nc2ncncc2C(=O)c2ccn(Cc3cccc(Br)n3)n2)C[C@@H]1O`, the IC50 on SUMO-activating enzyme [1] is 0.7 nM; in experiment [2], above 1000 nM; on NEDD8 activating enzyme, 581 nM; at SUMO-activating enzyme [3], 49 nM.

In the case of `Cc1sc(C(=O)c2cncnc2N[C@@H]2C[C@H](COS(N)(=O)=O)[C@@H](O)C2)cc1[C@H]1NCCc2ccc(Cl)cc21`, the IC50 on SUMO-activating enzyme [1] was 30 nM; in experiment [2], above 1000 nM; on NEDD8 activating enzyme, 554 nM; on SUMO-activating enzyme [3], 399 nM.

Turning to `NS(=O)(=O)OC[C@H]1C[C@@H](Nc2ncncc2C(=O)c2ccn(Cc3cccc(Cl)n3)n2)C[C@@H]1O`, the IC50 on SUMO-activating enzyme [1] is 1 nM; in experiment [2], above 1000 nM; on NEDD8 activating enzyme, 478 nM; at SUMO-activating enzyme [3], 66 nM.

Consider `NS(=O)(=O)OC[C@H]1C[C@@H](Nc2ncncc2C(=O)c2ccn(Cc3ccccc3)n2)C(F)(F)[C@@H]1O`, for which the IC50 on SUMO-activating enzyme [1] was 3.9 nM; in experiment [2], above 1000 nM; on NEDD8 activating enzyme it was above 1000 nM; at SUMO-activating enzyme [3], 249 nM.

For the compound `NS(=O)(=O)OC[C@H]1C[C@@H](Nc2ncncc2C(=O)c2ccn(Cc3cccc(OC(F)(F)F)c3)n2)C[C@@H]1O`, the IC50 was 2.1 nM at SUMO-activating enzyme [1], above 1000 nM in experiment [2], above 1000 nM at NEDD8 activating enzyme and 78 nM on SUMO-activating enzyme [3].

With `NS(=O)(=O)OC[C@H]1C[C@@H](Nc2ncncc2C(=O)c2ccn(Cc3ccccc3Cl)n2)C[C@@H]1O`, the IC50 was 3.2 nM at SUMO-activating enzyme [1], above 1000 nM in experiment [2], 215 nM on NEDD8 activating enzyme and 332 nM on SUMO-activating enzyme [3].

As to `Cc1cccc(Cn2ccc(C(=O)c3cncnc3N[C@@H]3C[C@H](COS(N)(=O)=O)[C@@H](O)C3)n2)c1`, the IC50 on SUMO-activating enzyme [1] is 1.7 nM; in experiment [2], above 1000 nM; at NEDD8 activating enzyme, 308 nM; on SUMO-activating enzyme [3], 29 nM.

With `NS(=O)(=O)OC[C@H]1C[C@@H](Nc2ncncc2C(=O)c2csc(Cc3cccc(Br)c3)c2)C[C@@H]1O`, the IC50 on SUMO-activating enzyme [1] is 18 nM; in experiment [2], above 1000 nM; on NEDD8 activating enzyme, 523 nM; on SUMO-activating enzyme [3], 4930 nM.

Consider `Cc1sc(C(=O)c2cncnc2N[C@@H]2C[C@H](COS(N)(=O)=O)[C@@H](O)C2)cc1C1OCCc2ccc(Cl)cc21` (stereo in doubt; 47), for which the IC50 at SUMO-activating enzyme [1] stood at 11 nM; at NEDD8 activating enzyme it was 87 nM; at SUMO-activating enzyme [3] it was 3880 nM.

For `NS(=O)(=O)OC[C@H]1C[C@@H](Nc2ncncc2C(=O)c2cc(C3NCc4ccc(Cl)cc43)cs2)C[C@@H]1O` (some centres not stated), the IC50 is 1.6 nM at SUMO-activating enzyme [1], above 1000 nM in experiment [2], above 1000 nM on NEDD8 activating enzyme and 312 nM at SUMO-activating enzyme [3].

Take `NS(=O)(=O)OC[C@H]1C[C@@H](Nc2ncncc2C(=O)c2ccn(Cc3ccc(Cl)o3)n2)C[C@@H]1O`: the IC50 on SUMO-activating enzyme [1] was 1.1 nM; in experiment [2], above 1000 nM; on NEDD8 activating enzyme, 435 nM; on SUMO-activating enzyme [3], 33 nM.

`NS(=O)(=O)OC[C@H]1C[C@@H](Nc2ncncc2C(=O)c2cc(Cc3cccc(Br)c3)cs2)C[C@@H]1O`: the values for the IC50 (in experiment [2]; at NEDD8 activating enzyme) were above 1000 nM and 91 nM, respectively.

With `NS(=O)(=O)OC[C@H]1C[C@@H](Nc2ncncc2C(=O)c2ccn(-c3ccccc3)n2)C[C@@H]1O`, the IC50 at SUMO-activating enzyme [1] was 67 nM; in experiment [2], 468 nM; on NEDD8 activating enzyme it was 32 nM; on SUMO-activating enzyme [3], above 1000 nM.

For the compound `NS(=O)(=O)OC[C@H]1C[C@@H](Nc2ncncc2C(=O)c2ccn(Cc3ccccc3)c2)C[C@@H]1O`, the IC50 is 1.7 nM at SUMO-activating enzyme [1], above 1000 nM in experiment [2], 23 nM on NEDD8 activating enzyme and 30 nM on SUMO-activating enzyme [3].

On to `NS(=O)(=O)OC[C@H]1C[C@@H](Nc2ncncc2C(=O)c2cc(C3OCCc4c(Cl)cccc43)cs2)C[C@@H]1O` (some centres not stated), for which the IC50 at SUMO-activating enzyme [1] is 1.7 nM; in experiment [2] it was above 1000 nM; at NEDD8 activating enzyme, 265 nM; on SUMO-activating enzyme [3], 76 nM.

With `NS(=O)(=O)OC[C@H]1C[C@@H](Nc2ncncc2C(=O)c2ccn(CC3CCCCC3)n2)C[C@@H]1O`, the IC50 on SUMO-activating enzyme [1] is 8.2 nM; in experiment [2] it was above 1000 nM; on NEDD8 activating enzyme, 276 nM; on SUMO-activating enzyme [3] it was 1610 nM.

As to `NC(c1cccc(Cl)c1)c1csc(C(=O)c2cncnc2N[C@@H]2C[C@H](COS(N)(=O)=O)[C@@H](O)C2)c1` (stereo in doubt; 32), the IC50 at SUMO-activating enzyme [1] was 1.5 nM; in experiment [2], above 1000 nM; at NEDD8 activating enzyme it was 328 nM; at SUMO-activating enzyme [3], 1030 nM.

Regarding `NS(=O)(=O)OC[C@H]1C[C@@H](Nc2ncncc2C(=O)c2cc(Cc3cccc(Cl)c3)cs2)C[C@@H]1O`, the IC50 in experiment [2] was above 1000 nM; at NEDD8 activating enzyme, 64 nM.

Regarding `NS(=O)(=O)OC[C@H]1C[C@@H](Nc2ncncc2C(=O)c2ccc(Cc3cccc(Br)c3)o2)C[C@@H]1O`, the IC50 in experiment [2] was above 1000 nM; on NEDD8 activating enzyme it was 267 nM.

As for `NS(=O)(=O)OC[C@H]1C[C@@H](Nc2ncncc2C(=O)c2cnn(Cc3ccccc3)c2)C[C@@H]1O`, the IC50 at SUMO-activating enzyme [1] is 6.3 nM; in experiment [2], above 1000 nM; at NEDD8 activating enzyme, 122 nM; on SUMO-activating enzyme [3], 2940 nM.

Regarding `NS(=O)(=O)OC[C@H]1C[C@@H](Nc2ncncc2C(=O)c2ccn(Cc3cccc(C(F)(F)F)c3)n2)C[C@@H]1O`, the IC50 is 1.1 nM on SUMO-activating enzyme [1], above 1000 nM in experiment [2], 695 nM on NEDD8 activating enzyme and 39 nM at SUMO-activating enzyme [3].

On to `CN(C)C(c1cccc(Cl)c1)c1csc(C(=O)c2cncnc2N[C@@H]2C[C@H](COS(N)(=O)=O)[C@@H](O)C2)c1` (some centres not stated), for which the IC50 at SUMO-activating enzyme [1] is 25 nM; in experiment [2] it was above 1000 nM; on NEDD8 activating enzyme it was above 1000 nM; on SUMO-activating enzyme [3], 4170 nM.

Turning to `NS(=O)(=O)OC[C@H]1C[C@@H](Nc2ncncc2C(=O)c2ccn(Cc3cccc(Br)c3)c2)C[C@@H]1O`, the IC50 is 0.6 nM at SUMO-activating enzyme [1], above 1000 nM in experiment [2], 10 nM on NEDD8 activating enzyme and 14 nM at SUMO-activating enzyme [3].

Regarding `N#Cc1sc(C(=O)c2cncnc2N[C@@H]2C[C@H](COS(N)(=O)=O)[C@@H](O)C2)cc1Cc1cccc(Cl)c1`, the IC50 was 19 nM at SUMO-activating enzyme [1], above 1000 nM in experiment [2], above 1000 nM on NEDD8 activating enzyme and 6260 nM at SUMO-activating enzyme [3].

In the case of `NS(=O)(=O)OC[C@H]1C[C@@H](Nc2ncncc2C(=O)c2ccn(Cc3ccccc3)n2)[C@@H](F)[C@@H]1O`, the IC50 was found to be 2.3 nM at SUMO-activating enzyme [1], 492 nM in experiment [2], 688 nM on NEDD8 activating enzyme and 260 nM on SUMO-activating enzyme [3].

In the case of `NS(=O)(=O)OC[C@H]1C[C@@H](Nc2ncncc2C(=O)c2ccn(Cc3cccc(Cl)c3)n2)C[C@@H]1O`, the IC50 at SUMO-activating enzyme [1] is 0.7 nM; in experiment [2] it was above 1000 nM; at NEDD8 activating enzyme, 242 nM; at SUMO-activating enzyme [3], 20 nM.

Turning to `NS(=O)(=O)OC[C@H]1C[C@@H](Nc2ncncc2C(=O)c2ccn(Cc3cccc(F)c3)n2)C[C@@H]1O`, the IC50 on SUMO-activating enzyme [1] is 2.9 nM; in experiment [2], above 1000 nM; on NEDD8 activating enzyme, 357 nM; at SUMO-activating enzyme [3], 515 nM.
